Measurements pooled from the literature.
Each line is one published result; the experiments were not run side by side.
CDK3: Cyclin-dependent kinase 3 (CDK3, Homo sapiens, UniProt Q00526)
CSNK1A1L: Casein kinase I isoform alpha-like (CSNK1A1L, Homo sapiens, UniProt Q8N752)
CHRM1: Muscarinic acetylcholine receptor M1 (CHRM1, Homo sapiens, UniProt P11229)

SMILES	target	assay	system	setting	quantity	result
Cc1cc(O)c(-c2ccc([C@@H](C)CN(C)C)cc2)c2c1[nH]c(=O)c1sccc12	Serine/threonine-protein kinase Sgk1 (SGK1, Homo sapiens, UniProt O00141)	enzyme activity, inhibitor	–	0.1 µM	inhibition	-3.37%
Cc1cc(S(=O)(=O)N[C@H]2CC[C@H](CN3CCN(c4ccc(C5CCC(=O)NC5=O)cc4F)CC3)CC2)ccc1Nc1ncc(C(F)(F)F)c(N2CCC[C@](C)(O)C2)n1 (some centres unmarked)	CDK3	binding, competition with immobilised ligand	–	1 µM	remaining binding	63%
CCCCC(=O)Nc1ccc(-c2ccc3ncn(CCC)c(=O)c3c2)cn1	CSNK1A1L	binding, competition with immobilised ligand	–	0.5 µM	remaining binding	99%
CNS(=O)(=O)c1ccc(Nc2ncc(C(F)(F)F)c(N3CCC[C@](C)(O)C3)n2)c(C)c1	CDK3	binding, competition with immobilised ligand	–	1 µM	remaining binding	49%
CNC(=O)COc1cc2cc(Nc3nc(N4CCC(C(=O)N(C)C)CC4)ncc3Cl)cc(OC)c2n(C)c1=O	B-cell lymphoma 6 protein (BCL6, Homo sapiens, UniProt P41182)	target engagement in cells, BRET	HEK-293T	1 µM	inhibition	> 90%
C#Cc1cc(-c2cc(Nc3nc(N[C@@H](C)c4ccc(F)cn4)ncc3Cl)n[nH]2)ccc1C=O	Tyrosine-protein kinase JAK1 (JAK1, Homo sapiens, UniProt P23458)	enzyme activity, inhibitor	–	0.2 µM	inhibition	89.1%
NC/C(=C\F)COc1cccc(Cn2c(=S)[nH]c(=O)c3[nH]cnc32)c1	CHRM1	ligand displacement, radioligand	–	10 µM	inhibition	< 50%
CCN1/C(=C/C(C)=O)Sc2ccc(F)cc21	Prostaglandin E2 receptor EP2 subtype (PTGER2, Homo sapiens, UniProt P43116)	ligand displacement, radioligand	–	10 µM	inhibition	4.3%
COc1ccc2oc(-c3ccc4nc(N)oc4c3)c/c(=N\c3ccccc3NC(=O)CCN)c2c1	Tyrosine-protein kinase ABL1 (Abl1, Mus musculus, UniProt P00520)	binding	–	1 µM	remaining binding	91%
Cc1cc(F)cc2c(CCC(=O)N[C@@H]3C(=O)NC[C@H]3O)c(-c3ccc(F)cc3)[nH]c12	CHRM1	cell-free assay	–	10 µM	inhibition	14%
C1=C/COCc2cc(ccc2OCCN2CCCC2)Nc2nccc(n2)-c2cccc(c2)COC/1	CSNK1A1L	binding	–	0.1 µM	remaining binding	99%
